The text below walks through data of ChEMBL document CHEMBL4049451, “Exploring the Role of N6-Substituents in Potent Dual Acting 5'-C-Ethyltetrazolyladenosine Derivatives: Synthesis, Binding, Functional Assays, and Antinociceptive Effects in Mice ∇” (J Med Chem, 2017).

Assay [1] deals with T1, Adenosine receptor A3 (Rattus norvegicus, UniProt P28647).
T1 sequence (P28647 whole entry): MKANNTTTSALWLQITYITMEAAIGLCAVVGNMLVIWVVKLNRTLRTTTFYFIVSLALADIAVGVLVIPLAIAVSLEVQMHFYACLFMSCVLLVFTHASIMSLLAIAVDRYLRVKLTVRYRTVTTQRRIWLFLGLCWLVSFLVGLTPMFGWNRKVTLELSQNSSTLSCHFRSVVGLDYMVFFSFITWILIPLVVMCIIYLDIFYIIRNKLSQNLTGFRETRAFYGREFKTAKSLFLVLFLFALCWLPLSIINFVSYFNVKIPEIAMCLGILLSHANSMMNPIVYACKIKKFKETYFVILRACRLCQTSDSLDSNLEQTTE
As to the kind of experiment: Displacement of [3H]NECA from recombinant rat adenosine A3 receptor expressed in CHO cell membranes after 3 hrs by microbeta scintillation counting. In short, it runs like this: (§1)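 CHO membranes with stable human A1, A2A, A3 or rat A3 (1000g then 100 000g spin, stored -80 °C). Competition: hA1 1 nM [3H]CCPA, nonspecific with 1 mM theophylline; hA2A 10 nM [3H]NECA; hA3 1 nM [3H]HEMADO; rA3 30 nM [3H]NECA; latter three nonspecific with 100 μM R-PIA.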

The target in assay [2] is T2, Adenosine receptor A1 (Homo sapiens, UniProt P30542).
T2 sequence (P30542 whole entry): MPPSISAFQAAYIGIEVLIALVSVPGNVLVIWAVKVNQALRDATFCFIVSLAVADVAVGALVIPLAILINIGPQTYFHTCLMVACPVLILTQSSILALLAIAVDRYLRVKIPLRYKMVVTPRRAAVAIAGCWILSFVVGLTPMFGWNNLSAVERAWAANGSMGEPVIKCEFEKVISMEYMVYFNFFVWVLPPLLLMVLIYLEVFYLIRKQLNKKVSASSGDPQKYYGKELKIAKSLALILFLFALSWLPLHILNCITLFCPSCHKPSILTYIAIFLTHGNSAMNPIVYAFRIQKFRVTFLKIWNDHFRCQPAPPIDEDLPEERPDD
Nature of the assay: Agonist activity at recombinant human adenosine A1 receptor expressed in CHO cell membranes assessed as inhibition of forskolin-stimulated adenylyl cyclase activity after 10 mins in presence of [alpha-32P]ATP. The assay is classed as functional, cell-based. The method in brief: (§2)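 hA1 in CHO cell membranes (single high-speed spin, resuspended in 50 mM Tris/HCl pH 7.4, used immediately); agonist inhibition of forskolin-stimulated adenylyl cyclase; efficacy relative to CCPA as reference full agonist (100%). Geometric means with 95% confidence intervals, n = 3.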

Assay [3] concerns the target T2, Adenosine receptor A1. Nature of the assay: Displacement of [3H]CCPA from recombinant human adenosine A1 receptor expressed in CHO cell membranes after 3 hrs by microbeta scintillation counting. The method in brief:
as §1

For assay [4], the target named is T3, Adenosine receptor A2a (Homo sapiens, UniProt P29274). Nature of the assay: Displacement of [3H]NECA from recombinant human adenosine A2A receptor expressed in CHO cell membranes after 3 hrs by microbeta scintillation counting. The method in brief: as §1
The target of assay [5] is T4, Adenosine receptor A3 (Homo sapiens, UniProt P0DMS8).
T4 sequence (P0DMS8 whole entry): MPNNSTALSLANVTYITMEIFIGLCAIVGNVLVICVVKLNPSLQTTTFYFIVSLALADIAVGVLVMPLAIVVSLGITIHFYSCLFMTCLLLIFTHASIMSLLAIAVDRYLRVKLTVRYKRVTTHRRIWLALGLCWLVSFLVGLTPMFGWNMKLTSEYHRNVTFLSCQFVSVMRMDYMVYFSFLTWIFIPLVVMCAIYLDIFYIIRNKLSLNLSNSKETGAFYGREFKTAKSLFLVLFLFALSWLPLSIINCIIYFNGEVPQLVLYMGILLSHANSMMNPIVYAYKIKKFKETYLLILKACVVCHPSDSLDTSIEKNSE
As to the kind of experiment: Displacement of [3H]HEMADO from recombinant human adenosine […] receptor expressed in CHO cell membranes after 3 hrs by microbeta scintillation counting. The method in brief: as §1

The target in assay [6] is T3, Adenosine receptor A2a. Nature of the assay: Agonist activity at recombinant human adenosine A2A receptor expressed in CHO cell membranes assessed as stimulation of adenylyl cyclase activity by [alpha-32P]ATP assay. In kind it is functional, cell-based. The method in brief:
(§3)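 hA2A or hA2B in CHO cell membranes (one high-speed spin, pellet in 50 mM Tris/HCl pH 7.4, used immediately); agonist stimulation of adenylyl cyclase gives EC50; partial agonism judged as efficacy against 100 μM NECA as full agonist. Geometric means, 95% confidence intervals, n = 3.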

For assay [7], the target named is T5, Adenosine receptor A2b (Homo sapiens, UniProt P29275).
T5 sequence (P29275 whole entry): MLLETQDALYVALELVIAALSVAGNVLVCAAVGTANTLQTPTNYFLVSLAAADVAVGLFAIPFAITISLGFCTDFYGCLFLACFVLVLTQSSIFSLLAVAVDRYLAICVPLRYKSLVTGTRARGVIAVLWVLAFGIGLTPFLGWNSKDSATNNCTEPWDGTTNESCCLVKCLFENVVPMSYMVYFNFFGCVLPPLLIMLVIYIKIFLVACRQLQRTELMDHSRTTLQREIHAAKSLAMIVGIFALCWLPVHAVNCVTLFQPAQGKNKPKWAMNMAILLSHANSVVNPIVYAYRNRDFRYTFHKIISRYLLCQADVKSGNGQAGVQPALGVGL
As to the kind of experiment: Agonist activity at recombinant human adenosine A2B receptor expressed in CHO cell membranes assessed as stimulation of adenylyl cyclase activity by [alpha-32P]ATP assay. The assay is classed as functional, cell-based. The method in brief:
as §3

Assay [8] has as its target T4, Adenosine receptor A3. As to the kind of experiment: Antagonist activity at recombinant human adenosine A3 receptor expressed in CHO cell membranes assessed as reversal of NECA-mediated inhibition of adenylyl cyclase activity after 10 mins by [alpha-32P]ATP assay. In kind it is functional, cell-based.
Assay [9] addresses T6, Adenosine receptor A1 (Homo sapiens) (UniProt P30542).
T6 sequence (whole entry): T2 sequence (P30542 whole entry)
As to the kind of experiment: Agonist activity at recombinant human adenosine A1 receptor expressed in CHO cell membranes assessed as inhibition of forskolin-stimulated adenylyl cyclase activity after 10 mins relative to CCPA. In kind it is functional, cell-based. In short, it runs like this:
as §2

Assay [10] deals with T3, Adenosine receptor A2a. As to the kind of experiment: Agonist activity at recombinant human adenosine A2A receptor expressed in CHO cell membranes assessed as stimulation of adenylyl cyclase activity relative to NECA. The assay is classed as functional, cell-based. In short, it runs like this:
as §3

Assay [11] addresses T7, Adenosine receptor A2b (Homo sapiens) (UniProt P29275).
T7 sequence (whole entry): T5 sequence (P29275 whole entry)
Nature of the assay: Agonist activity at recombinant human adenosine A2B receptor expressed in CHO cell membranes assessed as stimulation of adenylyl cyclase activity relative to NECA. In kind it is functional, cell-based. In short, it runs like this: as §3

The species named for assay [12] is Homo sapiens. Nature of the assay: Selectivity ratio of Ki for recombinant human adenosine A2A receptor expressed in CHO cell membranes to Ki for recombinant human adenosine A1 receptor expressed in CHO cell membranes. The assay is classed as cell-based. The method in brief:
as §1

The species entered for assay [13] is Homo sapiens. Nature of the assay: Selectivity ratio of Ki for recombinant human adenosine A2A receptor expressed in CHO cell membranes to Ki for recombinant human adenosine A3 receptor expressed in CHO cell membranes. The assay is classed as cell-based. In short, it runs like this: as §1
Assay [14] concerns the target Adenosine receptors; A1 & A3 (Homo sapiens) (UniProt P30542+P0DMS8). As to the kind of experiment: Selectivity ratio of Ki for recombinant human adenosine A3 receptor expressed in CHO cell membranes to Ki for recombinant human adenosine A1 receptor expressed in CHO cell membranes. In kind it is cell-based. The method in brief:
as §1

T3 sequence (P29274 whole entry): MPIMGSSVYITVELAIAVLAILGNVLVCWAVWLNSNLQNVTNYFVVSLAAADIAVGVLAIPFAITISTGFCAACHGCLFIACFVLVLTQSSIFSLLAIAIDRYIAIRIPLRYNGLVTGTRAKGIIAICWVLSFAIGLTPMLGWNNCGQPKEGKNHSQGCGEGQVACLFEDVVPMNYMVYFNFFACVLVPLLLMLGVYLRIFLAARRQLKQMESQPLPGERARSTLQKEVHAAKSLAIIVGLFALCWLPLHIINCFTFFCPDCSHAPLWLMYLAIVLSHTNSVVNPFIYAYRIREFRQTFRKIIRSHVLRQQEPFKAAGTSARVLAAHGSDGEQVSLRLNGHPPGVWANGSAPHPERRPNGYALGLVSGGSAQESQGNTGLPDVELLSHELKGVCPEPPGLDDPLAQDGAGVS

As for `CCn1nnc([C@H]2O[C@@H](n3cnc4c(N)nc(Cl)nc43)[C@H](O)[C@@H]2O)n1`, in [1], the Ki is 212 nM.
Regarding `CCn1nnc([C@H]2O[C@@H](n3cnc4c(NCc5cccc(Br)c5)nc(Cl)nc43)[C@H](O)[C@@H]2O)n1`, the EC50 amounted to 72.8 nM in assay [2], 13.3 nM in assay [6], 1650 nM in assay [7] and 9.64 nM in assay [8]. The Ki is 1.79 nM in [3], 58.2 nM in assay [4] and 0.345 nM in [5]. The Efficacy in assay [9], in assay [10] and in [11] was greater than 90% in each case. Further, the Ratio Ki is 32 in assay [12], 171 in assay [13] and 0.19 in assay [14].
On to `CCn1nnc([C@H]2O[C@@H](n3cnc4c(NCc5cccs5)nc(Cl)nc43)[C@H](O)[C@@H]2O)n1`, for which the 50% effective concentration (EC50) worked out at 222 nM in [2], 38.4 nM in assay [6], 2140 nM in assay [7] and 44.7 nM in assay [8]. In addition, the inhibitory constant (Ki) in assay [3] worked out at 6.02 nM; in assay [4], 286 nM; in assay [5], 1.59 nM. For the same compound, the Efficacy in assay [9], in assay [10] and in [11] was greater than 90% in each case. Also, the Ratio Ki in assay [12] is 47; in assay [13] it was 180; in [14], 0.26.
As for `CCn1nnc([C@H]2O[C@@H](n3cnc4c(N)ncnc43)[C@H](O)[C@@H]2O)n1`, the Ki in assay [1] is 228 nM.
Still for that read-out and setting: in the case of `CCn1nnc([C@H]2O[C@@H](n3cnc4c(Nc5ccc(Cl)cc5F)ncnc43)[C@H](O)[C@@H]2O)n1` it was 21.4 nM.
Take `CCn1nnc([C@H]2O[C@@H](n3cnc4c(NCc5ccco5)nc(Cl)nc43)[C@H](O)[C@@H]2O)n1`: the EC50 in [2] was 341 nM; in assay [6], 60.2 nM; in assay [7] it was 2570 nM; in [8], 52.4 nM. For the same compound, the Ki turned out to be 7.64 nM in assay [3], 663 nM in assay [4] and 1.31 nM in [5]. Moreover, the Efficacy in assay [9], in assay [10] and in assay [11] was greater than 90% each time. Moreover, the Ratio Ki worked out at 87 in assay [12], 506 in assay [13] and 0.17 in assay [14].
`CCn1nnc([C@H]2O[C@@H](n3cnc4c(NC)nc(Cl)nc43)[C@H](O)[C@@H]2O)n1`: the Ki in [1] worked out at 600 nM.
Consider `CCn1nnc([C@H]2O[C@@H](n3cnc4c(NC5CC5)nc(Cl)nc43)[C@H](O)[C@@H]2O)n1`, for which the EC50 came to 7.21 nM in [2], 21.5 nM in [6], 677 nM in [7] and 14.1 nM in assay [8]. Moreover, the Ki came out at 0.538 nM in [3], 274 nM in assay [4] and 0.461 nM in assay [5]. Also, the Ratio Ki is 509 to 510 in [12], 596 in [13] and 0.86 in [14].
For `CCn1nnc([C@H]2O[C@@H](n3cnc4c(NCc5cccc(F)c5)nc(Cl)nc43)[C@H](O)[C@@H]2O)n1`, the EC50 came out at 239 nM in assay [2], 31.3 nM in assay [6], 2230 nM in [7] and 31.5 nM in assay [8]. Also, the Ki is 6.04 nM in [3], 242 nM in assay [4] and 0.806 nM in assay [5]. Besides, the Efficacy in [9], in assay [10] and in [11] was greater than 90% each time. Also, the results for the Ratio Ki in assay [12], in assay [13] and in assay [14] were 40, 299 and 0.13, respectively.
Consider `CCn1nnc([C@H]2O[C@@H](n3cnc4c(NCc5ccc(Cl)cc5F)nc(Cl)nc43)[C@H](O)[C@@H]2O)n1`, for which the EC50 in [2] is 539 nM; in assay [6] it was 96.5 nM; in assay [7], greater than 30000 nM; in [8], 105 nM. Moreover, the results for the Ki in [3], in assay [4] and in assay [5] were 17.6 nM, 881 nM and 5.17 nM, respectively. In addition, the Efficacy in assay [9], in [10] and in assay [11] was greater than 90% each time. For the same compound, the Ratio Ki in assay [12] worked out at 50; in assay [13], 170; in assay [14], 0.29.
Take `CCn1nnc([C@H]2O[C@@H](n3cnc4c(NCc5cccc(Cl)c5)nc(Cl)nc43)[C@H](O)[C@@H]2O)n1`: the EC50 turned out to be 116 nM in assay [2], 16 nM in assay [6], 2390 nM in assay [7] and 7.61 nM in [8]. For the same compound, the Ki is 2.71 nM in [3], 110 nM in assay [4] and 0.387 nM in assay [5]. Besides, the Efficacy in [9], in assay [10] and in assay [11] was greater than 90% each time. The Ratio Ki in assay [12] is 40; in assay [13], 282; in assay [14], 0.14.
`CCn1nnc([C@H]2O[C@@H](n3cnc4c(NCC5CC5)nc(Cl)nc43)[C@H](O)[C@@H]2O)n1`: the EC50 is 7.21 nM in [2], 28.6 nM in assay [6], 1960 nM in assay [7] and 14.4 nM in assay [8]. Further, the Ki came out at 0.454 nM in assay [3], 329 nM in assay [4] and 0.313 nM in assay [5]. For the same compound, the Efficacy in assay [9], in assay [10] and in assay [11] was greater than 90% in each case. Besides, the Ratio Ki in assay [12] was 725; in [13] it was 1100; in assay [14] it was 0.66.
